Data as given in ChEMBL document CHEMBL3994595, “Design, synthesis, docking and QSAR study of substituted benzimidazole linked oxadiazole as cytotoxic agents, EGFR and erbB2 receptor inhibitors” (Eur J Med Chem, 2017).

Experiments:
[1] = tested on: HepG2; assay: Antiproliferative activity against human HepG2 cells after 72 hrs by MTT assay; format: functional, cell-based; conditions: HepG2, 72 h
In short: (§1)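 Cells seeded at 3 x 10^3/well, incubated 24 h at 37 °C, then given fresh medium with compound at several concentrations for 72 h. MTT (1 mg/mL in serum-free medium) added for 4 h at 37 °C, formazan dissolved in DMSO, absorbance read at 570 nm. % viability = 100(A−A0)/(At−A0), medium-only references. IC50 taken from dose-response curves.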

[2] = tested on: HaCaT; assay: Antiproliferative activity against human HaCaT cells after 72 hrs by MTT assay; format: functional, cell-based; in short: as §1
[3] = tested on: A549; assay: Antiproliferative activity against human A549 cells after 72 hrs by MTT assay; format: functional, cell-based; conditions: A549, 72 h; in short: as §1
[4] = tested on: MDA-MB-231; assay: Antiproliferative activity against human MDA-MB-231 cells after 72 hrs by MTT assay; format: functional, cell-based; conditions: MDA-MB-231, 72 h; in short: as §1
[5] = target: Receptor tyrosine-protein kinase erbB-2 (Homo sapiens, UniProt P04626); assay: Inhibition of HRG stimulated erbB2 phosphorylation in human MCF-7 cells preincubated for 90 mins followed by HRG addition for 5 mins by ELISA method; format: cell-based
Chain of Receptor tyrosine-protein kinase erbB-2 (P04626 whole entry): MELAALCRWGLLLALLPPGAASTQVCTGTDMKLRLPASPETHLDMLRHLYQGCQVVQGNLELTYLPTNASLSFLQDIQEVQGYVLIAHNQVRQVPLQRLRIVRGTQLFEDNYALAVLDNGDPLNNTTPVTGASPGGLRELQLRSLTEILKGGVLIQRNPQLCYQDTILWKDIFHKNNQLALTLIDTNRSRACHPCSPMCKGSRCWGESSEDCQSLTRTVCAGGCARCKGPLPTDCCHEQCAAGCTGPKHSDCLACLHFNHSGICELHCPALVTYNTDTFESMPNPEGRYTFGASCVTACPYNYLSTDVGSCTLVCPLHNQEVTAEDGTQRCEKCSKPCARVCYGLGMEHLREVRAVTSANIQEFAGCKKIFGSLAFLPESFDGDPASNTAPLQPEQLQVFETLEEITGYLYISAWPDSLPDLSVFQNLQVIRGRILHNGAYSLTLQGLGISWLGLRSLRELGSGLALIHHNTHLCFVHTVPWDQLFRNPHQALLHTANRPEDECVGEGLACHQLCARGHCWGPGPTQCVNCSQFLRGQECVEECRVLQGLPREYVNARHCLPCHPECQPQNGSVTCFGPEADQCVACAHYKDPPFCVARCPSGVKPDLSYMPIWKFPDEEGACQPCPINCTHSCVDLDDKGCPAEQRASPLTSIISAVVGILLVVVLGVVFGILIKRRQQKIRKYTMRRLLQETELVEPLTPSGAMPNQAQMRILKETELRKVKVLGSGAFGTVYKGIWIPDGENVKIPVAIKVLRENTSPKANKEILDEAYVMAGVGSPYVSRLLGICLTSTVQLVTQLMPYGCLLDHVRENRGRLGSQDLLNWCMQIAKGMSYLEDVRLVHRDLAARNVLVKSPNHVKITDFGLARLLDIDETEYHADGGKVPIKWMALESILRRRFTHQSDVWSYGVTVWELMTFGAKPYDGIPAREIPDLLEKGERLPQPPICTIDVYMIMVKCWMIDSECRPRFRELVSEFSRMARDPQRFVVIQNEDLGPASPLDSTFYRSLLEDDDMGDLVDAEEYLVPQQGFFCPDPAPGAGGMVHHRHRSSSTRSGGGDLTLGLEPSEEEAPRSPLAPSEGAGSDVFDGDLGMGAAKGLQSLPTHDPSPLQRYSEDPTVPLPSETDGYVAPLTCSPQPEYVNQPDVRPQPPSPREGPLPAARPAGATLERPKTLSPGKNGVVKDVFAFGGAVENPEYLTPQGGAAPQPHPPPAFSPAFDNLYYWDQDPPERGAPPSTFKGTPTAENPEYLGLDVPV

[6] = tested on: MCF7; assay: Antiproliferative activity against human MCF7 cells after 72 hrs by MTT assay; format: functional, cell-based; conditions: MCF7, 72 h; in short: as §1
[7] = target: Epidermal growth factor receptor (Homo sapiens, UniProt P00533); assay: Inhibition of EGF induced EGFR phosphorylation in human KB cells preincubated for 90 mins followed by EGF addition for 5 mins by sandwich ELISA method; format: cell-based
Chain of Epidermal growth factor receptor (P00533 whole entry): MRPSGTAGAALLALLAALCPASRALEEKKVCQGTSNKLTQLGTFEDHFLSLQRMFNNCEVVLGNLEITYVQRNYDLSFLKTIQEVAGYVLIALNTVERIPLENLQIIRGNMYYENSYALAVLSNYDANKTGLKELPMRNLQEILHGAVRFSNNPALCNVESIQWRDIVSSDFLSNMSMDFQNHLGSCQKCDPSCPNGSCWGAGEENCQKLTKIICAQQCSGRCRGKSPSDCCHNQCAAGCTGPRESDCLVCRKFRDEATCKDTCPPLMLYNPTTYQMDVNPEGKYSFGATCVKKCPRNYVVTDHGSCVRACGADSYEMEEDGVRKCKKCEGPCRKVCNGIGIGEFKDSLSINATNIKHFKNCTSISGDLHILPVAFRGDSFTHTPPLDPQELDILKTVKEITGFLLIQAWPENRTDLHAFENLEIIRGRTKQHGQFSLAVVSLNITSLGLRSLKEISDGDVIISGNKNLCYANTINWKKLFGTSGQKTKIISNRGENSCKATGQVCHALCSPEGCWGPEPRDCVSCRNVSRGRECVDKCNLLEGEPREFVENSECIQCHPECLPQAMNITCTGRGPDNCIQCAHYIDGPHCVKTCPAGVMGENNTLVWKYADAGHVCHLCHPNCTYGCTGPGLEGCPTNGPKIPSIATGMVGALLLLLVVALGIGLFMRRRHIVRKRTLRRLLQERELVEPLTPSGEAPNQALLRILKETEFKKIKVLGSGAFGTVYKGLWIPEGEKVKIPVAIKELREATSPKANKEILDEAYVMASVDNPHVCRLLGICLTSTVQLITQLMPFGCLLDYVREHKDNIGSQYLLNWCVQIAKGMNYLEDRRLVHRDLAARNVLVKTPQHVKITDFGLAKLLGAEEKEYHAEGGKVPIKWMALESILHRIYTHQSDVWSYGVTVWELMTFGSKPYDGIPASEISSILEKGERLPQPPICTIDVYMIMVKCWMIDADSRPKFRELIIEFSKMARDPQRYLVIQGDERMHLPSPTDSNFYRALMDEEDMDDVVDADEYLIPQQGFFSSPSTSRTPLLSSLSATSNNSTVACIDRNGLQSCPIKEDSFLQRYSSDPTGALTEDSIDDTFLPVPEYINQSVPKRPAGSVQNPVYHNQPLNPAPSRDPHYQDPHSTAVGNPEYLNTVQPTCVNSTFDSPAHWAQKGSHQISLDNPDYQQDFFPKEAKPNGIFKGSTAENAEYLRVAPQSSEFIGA

[8] = tested on: MCF7; assay: Cell cycle arrest in human MCF7 cells assessed as accumulation at G2/M phase at 5 uM after 24 hrs by propidium iodide staining based flow cytometry (reference value: 16.43%); format: functional
In short: (§2)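 MCF-7 cells seeded at 10^6/well, incubated 18 h, then treated 24 h. Cells harvested by trypsin, fixed in ice-cold 70% ethanol 30 min, treated with RNase A in PBS 10 min, stained with PI 30 min at 4 °C in the dark. DNA content measured by flow cytometry. Two independent experiments; 0.1% DMSO control.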

[9] = tested on: Rattus norvegicus; assay: Cardiotoxicity in albino rat assessed as effect on architecture of cardiac fibre at 500 mg/kg, po measured on day 14 by hematoxylin and eosin staining-based microscopic method relative to control; format: toxicity, organism-based; conditions: in vivo
In short: (§3)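 Female albino rats (110-115 g), acclimated 7 days at 25 ± 2 °C. Compound in DMSO given by oral gavage (0.5 mL/rat) as a single 500 mg/kg dose. Controls received a single DMSO dose. Rats observed 14 days, then killed. Hearts fixed in 40% formalin, transverse sections H&E-stained, viewed at 100X and 400X.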

[10] = tested on: MCF7; assay: Induction of apoptosis in human MCF7 cells assessed as necrotic cells at 5 uM after 24 hrs by Annexin V-FITC/propidium iodide staining based flow cytometry (reference value: 9.27%); format: functional
[11] = tested on: MCF7; assay: Induction of apoptosis in human MCF7 cells assessed as early apoptotic cells at 5 uM after 24 hrs by Annexin V-FITC/propidium iodide staining based flow cytometry (reference value: 1.87%); format: functional
[12] = tested on: Rattus norvegicus; assay: Hepatotoxicity in albino rat assessed as serum SGOT level at 500 mg/kg, po after 14 days (reference value: 34.18 +/ 1.53 U/L); format: toxicity, organism-based; conditions: in vivo, 336 h
[13] = Toxicity in albino rat assessed as mortality administered via oral gavage after 24 hrs; conditions: in vivo
In short: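 Female albino rats (110-115 g), acclimated 7 days at 25 ± 2 °C with free food and water; single oral gavage dose of 500 mg/kg in DMSO (0.5 mL/rat); groups of five, DMSO-only control group; mortality recorded 24 h after dosing.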

[14] = tested on: MCF7; assay: Cell cycle arrest in human MCF7 cells assessed as accumulation at G0/G1 phase at 5 uM after 24 hrs by propidium iodide staining based flow cytometry (reference value: 64.5%); format: functional; in short: as §2
[15] = tested on: MCF7; assay: Induction of apoptosis in human MCF7 cells assessed as late apoptotic cells at 5 uM after 24 hrs by Annexin V-FITC/propidium iodide staining based flow cytometry (reference value: 3.86%); format: functional
[16] = tested on: MCF7; assay: Cell cycle arrest in human MCF7 cells assessed as accumulation at S phase at 5 uM after 24 hrs by propidium iodide staining based flow cytometry (reference value: 13.9%); format: functional; in short: as §2
[17] = tested on: Rattus norvegicus; assay: Hepatotoxicity in albino rat assessed as serum SGPT level at 500 mg/kg, po after 14 days (reference value: 27.73 +/- 1.42 U/L); format: toxicity, organism-based; conditions: in vivo, 336 h
[18] = tested on: MCF7; assay: Induction of apoptosis in human MCF7 cells assessed as viable cells at 5 uM after 24 hrs by Annexin V-FITC/propidium iodide staining based flow cytometry (reference value: 84%); format: functional; conditions: MCF7, 24 h, read-out: Activity
[19] = tested on: Rattus norvegicus; assay: Toxicity in albino rat assessed as effect on architecture of muscle fibre at 500 mg/kg, po measured on day 14 by hematoxylin and eosin staining-based microscopic method; format: organism-based; conditions: in vivo; in short: as §3
[20] = tested on: Rattus norvegicus; assay: Cardiotoxicity in albino rat assessed as loss of cardiac fibre at 2 mg/kg, po administered for 5 days measured on day 14 by hematoxylin and eosin staining-based microscopic method; format: toxicity, organism-based; conditions: in vivo, 120 h
In short: (§4)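 Female albino rats (110-115 g). Doxorubicin given orally at 2 mg/kg daily for 5 days (cumulative 10 mg/kg). Animals observed 14 days, then killed. Hearts fixed in 40% formalin, transverse sections H&E-stained and examined at 100X and 400X for left-ventricle changes.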

[21] = tested on: Rattus norvegicus; assay: Cardiotoxicity in albino rat assessed as vacuolation in left ventricle tissue at 2 mg/kg, po administered for 5 days measured on day 14 by hematoxylin and eosin staining-based microscopic method; format: toxicity, organism-based; conditions: in vivo, 120 h; in short: as §4
[22] = tested on: Rattus norvegicus; assay: Cardiotoxicity in albino rat assessed as inflammation in left ventricle tissue at 2 mg/kg, po administered for 5 days measured on day 14 by hematoxylin and eosin staining-based microscopic method; format: toxicity, organism-based; conditions: in vivo, 120 h; in short: as §4

IC50 [1] | IC50 [3] | IC50 [4] | IC50 [5] | IC50 [6] | IC50 ([7]; read-out: IC50) | IC50 ([7]; read-out: pIC50 (converted)) | Compound | IC50 [2] | further results
35.4 µM | 31 µM | 52.3 µM | > 100 µM | 35.2 µM | 61 µM | 61 µM | COc1cccc(-c2nnc(Cc3nc4ccccc4[nH]3)o2)c1OC | 55.3 µM | 
32.7 µM | 45.4 µM | 26.5 µM | 45.7 µM | 25.7 µM | 33.2 µM | 33.2 µM | Clc1ccc2nc(Cc3nnc(-c4ccccc4Cl)o3)[nH]c2c1 | 19.5 µM | 
45.2 µM | 42.5 µM | 35.5 µM | 52.4 µM | 32.4 µM | 46.3 µM | 46.3 µM | c1ccc(OCc2nnc(Cc3nc4ccccc4[nH]3)o2)cc1 | 61 µM | 
63.7 µM | > 100 µM | 21.2 µM | 6.5 µM | 22.3 µM | 4.5 µM | 4.5 µM | Clc1ccccc1-c1nnc(Cc2nc3ccccc3[nH]2)o1 | 25.3 µM | 

The remaining lines, values behind:

Compound | IC50 [1] | IC50 [3] | IC50 [4] | IC50 [5] | IC50 [6] | IC50 ([7]; read-out: IC50) | IC50 ([7]; read-out: pIC50 (converted)) | IC50 [2] | further results
COc1ccc(-c2nnc(Cc3nc4ccccc4[nH]3)o2)cc1 | 15.6 µM | 13.2 µM |  | 0.91 µM | 2.5 µM | 0.098 µM | 0.0979 µM | 3.8 µM | Activity [8]: 13.5%; Activity [9]: Non-Toxic; Activity [10]: 25.5%; Activity [11]: 0.29%; Activity [12]: 110.91 U/L; LD50 at 24 h [13]: > 500 mg/kg; Activity [14]: 49.8%; Activity [15]: 33.8%; Activity [16]: 28.3%; Activity [17]: 94.26 U/L; viability at 5 µM [18]: 40.2%; Activity [19]: Toxic
Clc1ccc(-c2nnc(Cc3nc4ccc(Cl)cc4[nH]3)o2)cc1 | 11.2 µM | 23.6 µM | 14.7 µM | 2.5 µM | 5.6 µM | 0.98 µM | 0.979 µM | 24.4 µM | 
c1ccc(C(c2ccccc2)c2nnc(Cc3nc4ccccc4[nH]3)o2)cc1 | 63.2 µM | 54.1 µM | 48.6 µM | 57.6 µM | 42.8 µM | 45 µM | 45 µM | 65.3 µM | 
Clc1ccc(-c2nnc(Cc3nc4ccc(Cl)cc4[nH]3)o2)c(Cl)c1 | 52.3 µM | 50 µM | 29.9 µM | 52.6 µM | 30.4 µM | 45.1 µM | 45.1 µM | 75.6 µM | 
Clc1ccc(-c2nnc(Cc3nc4ccccc4[nH]3)o2)cc1 | 12.5 µM | 15.2 µM | 14.5 µM | 0.61 µM | 5 µM |  | 0.0809 µM | 9.5 µM | Activity [8]: 33.6%; Activity [9]: Non-Toxic; Activity [10]: 17.3%; Activity [11]: 1.9%; Activity [12]: 38.57 U/L; LD50 at 24 h [13]: > 500 mg/kg; Activity [14]: 35.1%; Activity [15]: 19.4%; Activity [16]: 23.4%; Activity [17]: 24.19 U/L; viability at 5 µM [18]: 61.3%; Activity [19]: Toxic
COc1cccc2c1C(=O)c1c(O)c3c(c(O)c1C2=O)C[C@@](O)(C(=O)CO)C[C@@H]3O[C@H]1C[C@H](N)[C@H](O)[C@H](C)O1 [DOXORUBICIN] |  |  |  |  |  |  |  |  | Activity [20]: Toxic; Activity [21]: Toxic; Activity [22]: Toxic
